Measurements: ChEMBL document CHEMBL4627393, “Discovery of Potent, Selective, and State-Dependent NaV1.7 Inhibitors with Robust Oral Efficacy in Pain Models: Structure-Activity Relationship and Optimization of Chroman and Indane Aryl Sulfonamides” (J Med Chem, 2020)
Each block holds one molecule with its values, some of them ahead of it.

Legend:
[1] = Lipophilicity, log D of the compound; format: physicochemical; settings: octanol/water
[2] = AUClast in BALB/c mouse at 1 mg/kg, iv measured upto 24 hrs by LC/MS-MS analysis; format: ADME, organism-based; parameters: time < 24 hr, dose 1 mg/kg, route intravenous; settings: in vivo
[3] = Metabolic stability in mouse liver microsomes assessed as metabolic rate at 1 uM preincubated for 5 mins followed by NADPH addition and measured up to 30 mins by LC/MS-MS analysis; format: ADME, Microsome; settings: 0.5 h
[4] = AUClast in BALB/c mouse at 10 mg/kg, po measured upto 24 hrs by LC/MS-MS analysis; format: ADME, organism-based; parameters: dose 10 mg/kg, time < 24 hr, route oral; settings: in vivo
[5] = Metabolic stability in rat liver microsomes assessed as metabolic rate at 1 uM preincubated for 5 mins followed by NADPH addition and measured up to 30 mins by LC/MS-MS analysis; format: ADME, Microsome; settings: 0.5 h
[6] = Half life in BALB/c mouse at 1 mg/kg, iv measured upto 24 hrs by LC/MS-MS analysis; format: ADME, organism-based; settings: in vivo
[7] = Cmax in BALB/c mouse at 1 mg/kg, iv measured upto 24 hrs by LC/MS-MS analysis; format: ADME, organism-based; parameters: dose 1 mg/kg, route intravenous; settings: in vivo
[8] = Cmax in BALB/c mouse at 10 mg/kg, po measured upto 24 hrs by LC/MS-MS analysis; format: ADME, organism-based; parameters: dose 10 mg/kg, route oral; settings: in vivo
[9] = Volume of distribution at steady state in BALB/c mouse at 1 mg/kg, iv measured upto 24 hrs by LC/MS-MS analysis; format: ADME, organism-based; settings: in vivo, read-out: Vdss
Procedure, shortened: (§1)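 Pharmacokinetics were run with an IV dose of 1 mg/kg and a PO dose of 10 mg/kg. Parameters reported were AUClast, Cmax, CL, T1/2, Vss and %F.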

[10] = Metabolic stability in human liver microsomes assessed as metabolic rate at 1 uM preincubated for 5 mins followed by NADPH addition and measured up to 30 mins by LC/MS-MS analysis; format: ADME, Microsome; settings: 0.5 h
[11] = Clearance in BALB/c mouse at 1 mg/kg, iv measured upto 24 hrs by LC/MS-MS analysis; format: ADME, organism-based; settings: in vivo
[12] = Oral bioavailability in BALB/c mouse at 10 mg/kg measured upto 24 hrs by LC/MS-MS analysis; format: ADME, organism-based; settings: in vivo; procedure, shortened: as §1

- logD [1]: 3.2
Compound: Cn1nccc1-c1cc(C(F)(F)F)ccc1[C@H]1CCOc2cc(S(=O)(=O)Nc3cc(F)ccn3)ccc21

- logD [1]: 3
Compound: Cc1ccc(-c2cc(C(F)(F)F)ccc2[C@H]2CCOc3cc(S(=O)(=O)Nc4ccncn4)ccc32)cn1

- logD [1]: 2.2
Compound: Cn1nccc1-c1cc(C(F)(F)F)ccc1[C@H]1CCOc2cc(S(=O)(=O)Nc3cccnn3)ccc21

- logD [1]: 1.8
Compound: Cn1nccc1-c1cc(C(F)(F)F)ccc1[C@H]1CCOc2cc(S(=O)(=O)Nc3ccncn3)ccc21

- logD [1]: 2.9
Compound: O=S(=O)(Nc1ncccn1)c1ccc2c(c1)OCC[C@@H]2c1ccc(C(F)(F)F)cc1-c1ccc(F)cn1

- logD [1]: 2.2
Compound: Cn1nccc1-c1cc(C(F)(F)F)ccc1[C@@H]1CCOc2cc(S(=O)(=O)Nc3nccs3)ccc21

- logD [1]: 3
Compound: O=S(=O)(Nc1ccncn1)c1ccc2c(c1)OCC[C@@H]2c1ccc(C(F)(F)F)cc1-c1ccc(F)cn1

- logD [1]: 2
Compound: O=S(=O)(Nc1ccncn1)c1ccc2c(c1)OCC[C@@H]2c1ccc(C(F)(F)F)cc1N1CCOCC1

- AUC(0-t) at 24 h [2]: 2.2 µM·h
- Drug metabolism [3]: 0.1 nmol/min/mg
- AUC(0-t) at 24 h [4]: 15 µM·h
- Drug metabolism [5]: 0.04 nmol/min/mg
- half-life [6]: 2 h
- Cmax [7]: 1300 nM
- Cmax [8]: 6000 nM
- Vd [9]: 2.2 L/kg
- Drug metabolism [10]: 0.05 nmol/min/mg
- clearance [11]: 14 mL/min/kg
- bioavailability [12]: 68%
- logD [1]: 2.2
Compound: Cn1nccc1-c1cc(C(F)(F)F)ccc1[C@H]1CCOc2cc(S(=O)(=O)Nc3nccs3)ccc21

Continued, molecule first:

Compound: Cc1nc(-c2cc(C(F)(F)F)ccc2[C@@H]2CCOc3cc(S(=O)(=O)Nc4nccs4)ccc32)co1
- logD [1]: 2.9

Compound: O=S(=O)(Nc1cccc(F)n1)c1ccc2c(c1)OCC[C@@H]2c1ccc(C(F)(F)F)cc1N1CCOCC1
- logD [1]: 4.1

Compound: O=S(=O)(Nc1nccs1)c1ccc2c(c1)OCC[C@@H]2c1ccc(C(F)(F)F)cc1-c1nccs1
- logD [1]: 3.3

Compound: O=S(=O)(Nc1ncc(F)cn1)c1ccc2c(c1)OCC[C@@H]2c1ccc(C(F)(F)F)cc1N1CCOCC1
- logD [1]: 2.8

Compound: O=S(=O)(Nc1ncc(F)cn1)c1ccc2c(c1)OCC[C@@H]2c1ccc(C(F)(F)F)cc1-c1ccc(F)cn1
- logD [1]: 3

Compound: O=S(=O)(Nc1nccs1)c1ccc2c(c1)OCC[C@@H]2c1ccc(C(F)(F)F)cc1-c1ccc(F)nc1
- AUC(0-t) at 24 h [2]: 2 µM·h
- Drug metabolism [3]: 0.04 nmol/min/mg
- AUC(0-t) at 24 h [4]: 19 µM·h
- Drug metabolism [5]: 0.05 nmol/min/mg
- half-life [6]: 2.8 h
- Cmax [7]: 800 nM
- Cmax [8]: 4200 nM
- Vd [9]: 2.9 L/kg
- Drug metabolism [10]: 0.03 nmol/min/mg
- clearance [11]: 14 mL/min/kg
- bioavailability [12]: 95%
- logD [1]: 3.2

Compound: O=S(=O)(Nc1nccs1)c1ccc2c(c1)OCC[C@H]2c1ccc(C(F)(F)F)cc1-c1ccc(F)cc1
- logD [1]: 4.5

Compound: Cc1ccc(-c2cc(C(F)(F)F)ccc2[C@H]2CCc3cc(S(=O)(=O)Nc4ncccn4)ccc32)cn1
- logD [1]: 2.8

Compound: O=S(=O)(Nc1nccs1)c1ccc2c(c1)OCC[C@H]2c1ccc(C(F)(F)F)cc1-c1nccs1
- logD [1]: 3.3

Compound: O=C1OCCN1c1cc(C(F)(F)F)ccc1[C@H]1CCOc2cc(S(=O)(=O)Nc3nccs3)ccc21
- logD [1]: 2.1

Compound: Cc1nc(-c2cc(C(F)(F)F)ccc2[C@H]2CCOc3cc(S(=O)(=O)Nc4nccs4)ccc32)co1
- logD [1]: 2.9

Compound: Cc1nc(-c2cc(C(F)(F)F)ccc2[C@H]2CCOc3cc(S(=O)(=O)Nc4cccc(F)n4)ccc32)co1
- logD [1]: 4
